Measurements: ChEMBL document CHEMBL4017482, “4-Connected azabicyclo[5.3.0]decane Smac mimetics-Zn2+ chelators as dual action antitumoral agents” (Bioorg Med Chem Lett, 2017)
The source made the active and inactive calls. The calls are words filed in the database; no cut-off is given here.

System: MDA-MB-231
Test: Induction of apoptosis in smac mimetic-sensitive human MDA-MB-231 cells assessed as increase in cleaved PARP level at 5 uM measured after 24 hrs by Western blot analysis
Assay type: functional, cell-based
Details: not given

SMILES | Activity
CC[C@H](NC)C(=O)N[C@@H]1C(=O)N2[C@@H](CC[C@@H]1CNC(=O)CCNC(=O)CN(Cc1ccccn1)Cc1ccccn1)CC[C@H]2C(=O)NC(c1ccccc1)c1ccccc1 | inactive
CC[C@H](NC)C(=O)N[C@@H]1C(=O)N2[C@@H](CC[C@@H]1CNC(=O)CCCCCCCCCCNC(=O)CN(Cc1ccccn1)Cc1ccccn1)CC[C@H]2C(=O)NC(c1ccccc1)c1ccccc1 | Active
CC[C@H](NC)C(=O)N[C@@H]1C(=O)N2[C@@H](CC[C@@H]1CNC(=O)COCCOCCNC(=O)CN(Cc1ccccn1)Cc1ccccn1)CC[C@H]2C(=O)NC(c1ccccc1)c1ccccc1 | inactive
CC[C@H](NC)C(=O)N[C@@H]1C(=O)N2[C@@H](CC[C@@H]1CNC(=O)CN(Cc1ccccn1)Cc1ccccn1)CC[C@H]2C(=O)NC(c1ccccc1)c1ccccc1 | Active
CC[C@H](NC)C(=O)N[C@@H]1C(=O)N2[C@@H](CC[C@@H]1CNC(=O)c1ccccc1)CC[C@H]2C(=O)NC(c1ccccc1)c1ccccc1 | Active

System: MDA-MB-231
Test: Cytotoxicity against human smac mimetic-sensitive human MDA-MB-231 cells after 24 hrs by CellTiter-Glo assay
Details: MDA-MB-231, 24 h

SMILES | IC50 [µM]
CC[C@H](NC)C(=O)N[C@@H]1C(=O)N2[C@@H](CC[C@@H]1CNC(=O)CCNC(=O)CN(Cc1ccccn1)Cc1ccccn1)CC[C@H]2C(=O)NC(c1ccccc1)c1ccccc1 | > 25
CC[C@H](NC)C(=O)N[C@@H]1C(=O)N2[C@@H](CC[C@@H]1CNC(=O)CCCCCCCCCCNC(=O)CN(Cc1ccccn1)Cc1ccccn1)CC[C@H]2C(=O)NC(c1ccccc1)c1ccccc1 | 0.97
CC[C@H](NC)C(=O)N[C@@H]1C(=O)N2[C@@H](CC[C@@H]1CNC(=O)COCCOCCNC(=O)CN(Cc1ccccn1)Cc1ccccn1)CC[C@H]2C(=O)NC(c1ccccc1)c1ccccc1 | > 25
CC[C@H](NC)C(=O)N[C@@H]1C(=O)N2[C@@H](CC[C@@H]1CNC(=O)CN(Cc1ccccn1)Cc1ccccn1)CC[C@H]2C(=O)NC(c1ccccc1)c1ccccc1 | 6.5
CC[C@H](NC)C(=O)N[C@@H]1C(=O)N2[C@@H](CC[C@@H]1CNC(=O)c1ccccc1)CC[C@H]2C(=O)NC(c1ccccc1)c1ccccc1 | 4.1

Target: E3 ubiquitin-protein ligase XIAP (Homo sapiens) (UniProt P98170)
Sequence (P98170 whole entry): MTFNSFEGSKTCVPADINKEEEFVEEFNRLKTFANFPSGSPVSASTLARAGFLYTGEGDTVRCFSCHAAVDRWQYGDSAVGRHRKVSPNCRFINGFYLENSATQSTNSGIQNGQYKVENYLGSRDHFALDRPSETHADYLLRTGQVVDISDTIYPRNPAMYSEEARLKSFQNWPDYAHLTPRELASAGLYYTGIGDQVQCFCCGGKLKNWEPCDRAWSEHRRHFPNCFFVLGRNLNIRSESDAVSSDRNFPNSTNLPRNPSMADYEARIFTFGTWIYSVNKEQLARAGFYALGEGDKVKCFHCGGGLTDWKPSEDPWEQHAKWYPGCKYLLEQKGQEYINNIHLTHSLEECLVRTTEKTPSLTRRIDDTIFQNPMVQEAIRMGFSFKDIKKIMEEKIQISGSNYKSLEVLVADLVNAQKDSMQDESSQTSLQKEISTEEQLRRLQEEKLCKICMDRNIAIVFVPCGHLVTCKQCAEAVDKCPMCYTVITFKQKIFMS
Test: Induction of XIAP degradation in smac mimetic-sensitive human MDA-MB-231 cells at 5 uM measured after 24 hrs by Western blot analysis
Details: not given

Activity | SMILES
inactive | CC[C@H](NC)C(=O)N[C@@H]1C(=O)N2[C@@H](CC[C@@H]1CNC(=O)CCNC(=O)CN(Cc1ccccn1)Cc1ccccn1)CC[C@H]2C(=O)NC(c1ccccc1)c1ccccc1
Active | CC[C@H](NC)C(=O)N[C@@H]1C(=O)N2[C@@H](CC[C@@H]1CNC(=O)CCCCCCCCCCNC(=O)CN(Cc1ccccn1)Cc1ccccn1)CC[C@H]2C(=O)NC(c1ccccc1)c1ccccc1
inactive | CC[C@H](NC)C(=O)N[C@@H]1C(=O)N2[C@@H](CC[C@@H]1CNC(=O)c1ccccc1)CC[C@H]2C(=O)N[C@H](C(=O)NCCN(Cc1ccccn1)Cc1ccccn1)c1ccccc1
inactive | CC[C@H](NC)C(=O)N[C@@H]1C(=O)N2[C@@H](CC[C@@H]1CNC(=O)COCCOCCNC(=O)CN(Cc1ccccn1)Cc1ccccn1)CC[C@H]2C(=O)NC(c1ccccc1)c1ccccc1
inactive | CC[C@H](NC)C(=O)N[C@@H]1C(=O)N2[C@@H](CC[C@@H]1CNC(=O)CN(Cc1ccccn1)Cc1ccccn1)CC[C@H]2C(=O)NC(c1ccccc1)c1ccccc1
inactive | CC[C@H](NC)C(=O)N[C@@H]1C(=O)N2[C@@H](CC[C@@H]1CNC(=O)c1ccccc1)CC[C@H]2C(=O)NC(c1ccccc1)c1ccccc1

System: MDA-MB-453
Test: Cytotoxicity against human smac mimetic-sensitive human MDA-MB-453 cells after 24 hrs by CellTiter-Glo assay
Details: MDA-MB-453, 24 h

SMILES | IC50 [µM]
CC[C@H](NC)C(=O)N[C@@H]1C(=O)N2[C@@H](CC[C@@H]1CNC(=O)CCNC(=O)CN(Cc1ccccn1)Cc1ccccn1)CC[C@H]2C(=O)NC(c1ccccc1)c1ccccc1 | > 25
CC[C@H](NC)C(=O)N[C@@H]1C(=O)N2[C@@H](CC[C@@H]1CNC(=O)CCCCCCCCCCNC(=O)CN(Cc1ccccn1)Cc1ccccn1)CC[C@H]2C(=O)NC(c1ccccc1)c1ccccc1 | > 25
CC[C@H](NC)C(=O)N[C@@H]1C(=O)N2[C@@H](CC[C@@H]1CNC(=O)COCCOCCNC(=O)CN(Cc1ccccn1)Cc1ccccn1)CC[C@H]2C(=O)NC(c1ccccc1)c1ccccc1 | > 25
CC[C@H](NC)C(=O)N[C@@H]1C(=O)N2[C@@H](CC[C@@H]1CNC(=O)CN(Cc1ccccn1)Cc1ccccn1)CC[C@H]2C(=O)NC(c1ccccc1)c1ccccc1 | > 25
CC[C@H](NC)C(=O)N[C@@H]1C(=O)N2[C@@H](CC[C@@H]1CNC(=O)c1ccccc1)CC[C@H]2C(=O)NC(c1ccccc1)c1ccccc1 | > 25

System: MDA-MB-453
Test: Induction of apoptosis in smac mimetic-resistant human MDA-MB-453 cells assessed as increase in cleaved PARP level at 5 uM measured after 24 hrs by Western blot analysis
Assay type: functional, cell-based
Details: not given

SMILES | Activity
CC[C@H](NC)C(=O)N[C@@H]1C(=O)N2[C@@H](CC[C@@H]1CNC(=O)CCNC(=O)CN(Cc1ccccn1)Cc1ccccn1)CC[C@H]2C(=O)NC(c1ccccc1)c1ccccc1 | inactive
CC[C@H](NC)C(=O)N[C@@H]1C(=O)N2[C@@H](CC[C@@H]1CNC(=O)CCCCCCCCCCNC(=O)CN(Cc1ccccn1)Cc1ccccn1)CC[C@H]2C(=O)NC(c1ccccc1)c1ccccc1 | inactive
CC[C@H](NC)C(=O)N[C@@H]1C(=O)N2[C@@H](CC[C@@H]1CNC(=O)COCCOCCNC(=O)CN(Cc1ccccn1)Cc1ccccn1)CC[C@H]2C(=O)NC(c1ccccc1)c1ccccc1 | inactive
CC[C@H](NC)C(=O)N[C@@H]1C(=O)N2[C@@H](CC[C@@H]1CNC(=O)CN(Cc1ccccn1)Cc1ccccn1)CC[C@H]2C(=O)NC(c1ccccc1)c1ccccc1 | inactive

Target: E3 ubiquitin-protein ligase XIAP (Homo sapiens) (UniProt P98170)
Test: Induction of XIAP degradation in smac mimetic-resistant human MDA-MB-453 cells at 5 uM measured after 24 hrs by Western blot analysis
Details: not given

Activity | SMILES
inactive | CC[C@H](NC)C(=O)N[C@@H]1C(=O)N2[C@@H](CC[C@@H]1CNC(=O)CCCCCCCCCCNC(=O)CN(Cc1ccccn1)Cc1ccccn1)CC[C@H]2C(=O)NC(c1ccccc1)c1ccccc1
inactive | CC[C@H](NC)C(=O)N[C@@H]1C(=O)N2[C@@H](CC[C@@H]1CNC(=O)c1ccccc1)CC[C@H]2C(=O)N[C@H](C(=O)NCCN(Cc1ccccn1)Cc1ccccn1)c1ccccc1
Active | CC[C@H](NC)C(=O)N[C@@H]1C(=O)N2[C@@H](CC[C@@H]1CNC(=O)COCCOCCNC(=O)CN(Cc1ccccn1)Cc1ccccn1)CC[C@H]2C(=O)NC(c1ccccc1)c1ccccc1
inactive | CC[C@H](NC)C(=O)N[C@@H]1C(=O)N2[C@@H](CC[C@@H]1CNC(=O)c1ccccc1)CC[C@H]2C(=O)NC(c1ccccc1)c1ccccc1

System: MDA-MB-453
Test: Induction of apoptosis in smac mimetic-resistant human MDA-MB-453 cells assessed as increase in cleaved casapse-3 at 5 uM measured after 24 hrs by Western blot analysis
Assay type: functional, cell-based
Details: not given

SMILES | Activity
CC[C@H](NC)C(=O)N[C@@H]1C(=O)N2[C@@H](CC[C@@H]1CNC(=O)CCNC(=O)CN(Cc1ccccn1)Cc1ccccn1)CC[C@H]2C(=O)NC(c1ccccc1)c1ccccc1 | inactive
CC[C@H](NC)C(=O)N[C@@H]1C(=O)N2[C@@H](CC[C@@H]1CNC(=O)CCCCCCCCCCNC(=O)CN(Cc1ccccn1)Cc1ccccn1)CC[C@H]2C(=O)NC(c1ccccc1)c1ccccc1 | inactive
CC[C@H](NC)C(=O)N[C@@H]1C(=O)N2[C@@H](CC[C@@H]1CNC(=O)COCCOCCNC(=O)CN(Cc1ccccn1)Cc1ccccn1)CC[C@H]2C(=O)NC(c1ccccc1)c1ccccc1 | inactive
CC[C@H](NC)C(=O)N[C@@H]1C(=O)N2[C@@H](CC[C@@H]1CNC(=O)CN(Cc1ccccn1)Cc1ccccn1)CC[C@H]2C(=O)NC(c1ccccc1)c1ccccc1 | inactive

System: MDA-MB-231
Test: Induction of apoptosis in smac mimetic-sensitive human MDA-MB-231 cells assessed as increase in cleaved casapse-3 at 5 uM measured after 24 hrs by Western blot analysis
Assay type: functional, cell-based
Details: not given

SMILES | Activity
CC[C@H](NC)C(=O)N[C@@H]1C(=O)N2[C@@H](CC[C@@H]1CNC(=O)CCNC(=O)CN(Cc1ccccn1)Cc1ccccn1)CC[C@H]2C(=O)NC(c1ccccc1)c1ccccc1 | inactive
CC[C@H](NC)C(=O)N[C@@H]1C(=O)N2[C@@H](CC[C@@H]1CNC(=O)CCCCCCCCCCNC(=O)CN(Cc1ccccn1)Cc1ccccn1)CC[C@H]2C(=O)NC(c1ccccc1)c1ccccc1 | Active
CC[C@H](NC)C(=O)N[C@@H]1C(=O)N2[C@@H](CC[C@@H]1CNC(=O)COCCOCCNC(=O)CN(Cc1ccccn1)Cc1ccccn1)CC[C@H]2C(=O)NC(c1ccccc1)c1ccccc1 | inactive
CC[C@H](NC)C(=O)N[C@@H]1C(=O)N2[C@@H](CC[C@@H]1CNC(=O)CN(Cc1ccccn1)Cc1ccccn1)CC[C@H]2C(=O)NC(c1ccccc1)c1ccccc1 | Active
CC[C@H](NC)C(=O)N[C@@H]1C(=O)N2[C@@H](CC[C@@H]1CNC(=O)c1ccccc1)CC[C@H]2C(=O)NC(c1ccccc1)c1ccccc1 | Active

System: not listed separately
Test: Metal chelating activity of compound assessed as 1:1 stoichiometry for compound-Zn2+ complex at 50 uM measured after 15 mins by spectrofluorimetric method
Assay type: functional
Details: not given
In short: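 Compounds were titrated with Zn2+, and chelation was followed by fluorescence spectroscopy.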

SMILES | Activity
CC[C@H](NC)C(=O)N[C@@H]1C(=O)N2[C@@H](CC[C@@H]1CNC(=O)CCNC(=O)CN(Cc1ccccn1)Cc1ccccn1)CC[C@H]2C(=O)NC(c1ccccc1)c1ccccc1 | Active
CC[C@H](NC)C(=O)N[C@@H]1C(=O)N2[C@@H](CC[C@@H]1CNC(=O)CCCCCCCCCCNC(=O)CN(Cc1ccccn1)Cc1ccccn1)CC[C@H]2C(=O)NC(c1ccccc1)c1ccccc1 | Active
CC[C@H](NC)C(=O)N[C@@H]1C(=O)N2[C@@H](CC[C@@H]1CNC(=O)COCCOCCNC(=O)CN(Cc1ccccn1)Cc1ccccn1)CC[C@H]2C(=O)NC(c1ccccc1)c1ccccc1 | Active
CC[C@H](NC)C(=O)N[C@@H]1C(=O)N2[C@@H](CC[C@@H]1CNC(=O)CN(Cc1ccccn1)Cc1ccccn1)CC[C@H]2C(=O)NC(c1ccccc1)c1ccccc1 | Active
